# Measurements reported in the RNAGym collection of RNA variant scans (doi:10.1126/science.aae0568).
# Variants at the floor of the assay were thinned out.
# B1: tRNA (parent)
# chain: GUUCCGUUGGCGUAAUGGUAACGCGUCUCCCUCCUAAGGAGAAGACUGCGGGUUCGAGUCCCGUACGGAACG
# Variants of: B1
# Assay: yeast fitness relative to wild type (ratio to wild type); higher = fitter; tRNA-Arg(CCU), competitive growth, 37 C, YPD
# Summary of the method: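 Variants of the tRNA-Arg(CCU) gene, chemically synthesised with a 3% per-site mutation rate at 69 sites, were placed at the native genomic locus in Saccharomyces cerevisiae. The pooled strains were competed in YPD at 37°C for 24 hours in six parallel replicates. Gene amplicons from the start population and from each end population were read by 100-nucleotide paired-end sequencing. Darwinian fitness relative to wild type came from changes in genotype frequencies; genotypes needed ≥ 100 starting reads, and estimates < 0.5 were set to 0.5.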
row,Variant,yeast fitness
1,C5G A21G U26C C27G G48C G67A,0.531
2,C11A U35A,0.535
3,U8A C31U U59A,≤ 0.5
4,A15C A70U,0.872
5,C29A G48A G50A C66U,≤ 0.5
6,C24U C46A,0.925
7,G12C G51C U59G,≤ 0.5
8,G39C G44C G50A,0.566
9,C5U U16C C30A C31U,≤ 0.5
10,U3A G12C G58A,0.579
11,C24A A45G C66U,≤ 0.5
12,U16A G50A,0.899
13,C24G C31U G41C C46G G63C,≤ 0.5
14,U2G G48A C60G,0.541
15,U8C U16C C24U U47A C55U,≤ 0.5
16,C4A C31G A40U U64A,≤ 0.5
17,A36C A40U A70U,≤ 0.5
18,G9A G12U A14U C31G A69U,≤ 0.5
19,A15U U28A G38A G52C C60G,≤ 0.5
20,C31A C33A C55G A57U C66U G67A,≤ 0.5
21,C34A A42U A43C,0.629
22,G48A G63A A65C,≤ 0.5
23,G25A C27G C46G C61A,≤ 0.5
24,C29G C34U G38C C55A,≤ 0.5

row,Variant,yeast fitness
1,C5G A36G G68U,0.525
2,U7A C30U G50C,≤ 0.5
3,C30U U32A U54A,0.536
4,A36U G50A U59G,≤ 0.5
5,C22U C46U,0.995
6,G10A U16A C31A G52C,≤ 0.5
7,C4A U19A G44A U53C A70U,≤ 0.5
8,C4U A14G A15C G63C,≤ 0.5
9,G25C C30G A36U C46U A65G,≤ 0.5
10,U2C U3C C5U C34U,≤ 0.5
11,U2C A36U C46G A69U,0.517
12,A15U C31U C46G G63A A65G A70U,≤ 0.5
13,U8A A42C,0.648
14,U3G U53A,0.662
15,G12C C33G C34U A36C A43G G52A G58C U64G A65G,≤ 0.5
16,C11G A42G A45U,≤ 0.5
17,C11U A21C C27U A42G A69C A70G,≤ 0.5
18,U16G G18A A21U A40C G58C A65C C66G,≤ 0.5
19,G9C A15C U53C C55G,≤ 0.5
20,U2G A15C A36C,0.649
21,C31U A45U A69U,1
22,G9C C22G C30A A42U U59C,≤ 0.5
23,U3C G10A C22A C24G U54C,≤ 0.5
24,G25A C30A C34A A69C,≤ 0.5

row,Variant,yeast fitness
1,C4G G58A,1.05
2,A20G C29U C55G A57C C61U,0.746
3,G17A U35A G44A G50A,≤ 0.5
4,A20G C22U C49U,0.682
5,U16C C30A G41C A45C C46G,≤ 0.5
6,C24G C27G C60U,0.8
7,U2C C27A G41A C49A U53C U54C,≤ 0.5
8,C4A A15U U19A C27A C29U C33U A70U,≤ 0.5
9,C33A G67C,0.621
10,C31G C34U A57U,0.561
11,G10C G44C C55G A69U,0.59
12,G18C A57C,0.627
13,U3C A37C A70U,0.683
14,U3G G18A A69U,≤ 0.5
15,A20U G23A A65G G68C,0.513
16,G17A A42U A57U C61G,0.591
17,U7C A70G,0.879
18,A14G C29U C62U A70U,0.536
19,G17C C27U U64C,≤ 0.5
20,A15G G44C,0.785
21,G9U U13C A57C C66A,≤ 0.5
22,G18C A45C,0.695
23,C11U C24G U47A,0.565
24,U16C A40U A57C C66U,≤ 0.5

row,Variant,yeast fitness
1,U13C C31G U47G U53G C61U G68A,0.591
2,C11U A14U G18A G41A A42C G50C A70G,0.552
3,G6C U26A,0.641
4,C4U C24G G58C,≤ 0.5
5,C27U G51C C61G,≤ 0.5
6,U3A U19C C22G A45U,≤ 0.5
7,C27G A42U G52A,≤ 0.5
8,C11U U59A G67A,0.542
9,A20G C24U U32A C49U C55A,≤ 0.5
10,U26C C46A C61U,≤ 0.5
11,C5G G17C C46U G68A,≤ 0.5
12,G9U G39C A70C,≤ 0.5
13,C5U G12A C49U,0.612
14,G9A C11G U32C A69C,≤ 0.5
15,C5G A37C A69C,0.511
16,G9A U19C G23C,≤ 0.5
17,A20C U47G A69U,0.559
18,C22U A43G A57U,0.59
19,C4G U7A U26A A40C A42G G58C G68A,≤ 0.5
20,G50C G63A,0.773
21,U16A U28A,0.636
22,C11G C49U G58C C61A A65U,≤ 0.5
23,U19C A69U,0.925
24,C24A A69C,0.724

row,Variant,yeast fitness
1,G18A U26A C27U C49U G58A A65G,≤ 0.5
2,G39C A43C A57C,0.628
3,A15G G52C A70U,≤ 0.5
4,C4A G9A,0.907
5,G9A C29A C31A A40C G44A U59A,≤ 0.5
6,C5U U13C C30U A40G C55A G63C A65C,≤ 0.5
7,G9C A40U,0.756
8,C5A C11U C31U C49G C61A,≤ 0.5
9,A20C A40G A42U G50A G51C A70C,0.563
10,G10C C30G U59G C66A,≤ 0.5
11,G9C A36G C62U,≤ 0.5
12,U35G G63A G68C,≤ 0.5
13,C27G U53C,≤ 0.5
14,C4A G17C C31G A37C,0.748
15,G12A G50C G68C,0.522
16,G23A C30U G48A C55A,≤ 0.5
17,A14C C24A G52A U53A,≤ 0.5
18,A14C G23A C29U U35C C55G,0.627
19,U8C G23A C34A A42U C46A C55G A65G,≤ 0.5
20,U19G U35C A40U,≤ 0.5
21,U3G C31G U64A C66U G68C,≤ 0.5
22,G6C G25A A37U,≤ 0.5
23,C24A C30U A57U C62A,≤ 0.5
24,A15G U26C U32A C34U G38C G51A A57C C66U,≤ 0.5

row,Variant,yeast fitness
1,U3G G17A,0.665
2,A20C C30U C33G A40G,0.537
3,G10C A15G G58C,0.559
4,C30U A40U C49A G56A A57U,≤ 0.5
5,A14C A42U,0.524
6,U2A G25C G38C C61U A70G,≤ 0.5
7,C5A A21U G50A,≤ 0.5
8,G9A A40C A45G A57G,≤ 0.5
9,U35A C62A C66G,0.66
10,C46A G58U G68A,0.932
11,G12A G41A,0.889
12,G10C A20C U28C A45G,≤ 0.5
13,G17C A42C C60A,≤ 0.5
14,G6A A45U G51A,≤ 0.5
15,C11U C22U C24U G41A A65C,≤ 0.5
16,C5U C30G G56C,≤ 0.5
17,C5G A15C C29A C61G,≤ 0.5
18,U7A C27U G52C,0.583
19,C24A G58A,0.859
20,U2A C24U C30U C34U G52A C61A,≤ 0.5
21,C22U C33G C34A A43C A65U,≤ 0.5
22,U8C A40G,0.877
23,U19C A37G C49A,≤ 0.5
24,G6A G10A,0.859

row,Variant,yeast fitness
1,C27A C46U A70U,0.733
2,U8C C11A A42G A43U C46U C62U,≤ 0.5
3,G17A C22A A45C G63C C66U,≤ 0.5
4,C27U A43C U59A C62U,0.517
5,G6C U8C A20G G50A A57U,≤ 0.5
6,G17C G56C G68A,≤ 0.5
7,A20C U26G A43U,≤ 0.5
8,G48A C61A A65C,≤ 0.5
9,U13A A15U G17C C61A,≤ 0.5
10,G10C A14G C24A A70U,≤ 0.5
11,A57C U64A,0.707
12,C27G C49U,0.614
13,G6A G17C G18C A45G,≤ 0.5
14,C27A A45U C60G A65U,0.54
15,C11U U26C U47A U64A,≤ 0.5
16,A14U A15C C31G A43U A70G,0.556
17,G9A C24G A40C G68A,≤ 0.5
18,C11G G23C U35G G39C G50C C66A,≤ 0.5
19,U64A A70G,0.711
20,G63C A65C,0.638
21,C34G A43C,0.594
22,C27G A42U C49U,0.58
23,C34A A40C A42U A65U G67A,≤ 0.5
